For test [1], the system named is Per2::Luc reporter in Cry2 knockout fibroblasts. Put plainly: Per2::Luc repression assay. It is filed as cell-based, mice. As to conditions: Cry2 knockout cells, compared to wild type. The procedure, abridged:
(§1)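 Mouse fibroblasts carrying a Per2::Luc knock-in reporter (wild type, Cry1/Cry2 double, Cry1 or Cry2 knockout) grown 2 days to confluency in 384-well plates, then given test compound dilution series (final 0.7% DMSO). After 2 days, medium replaced with BrightGlo and luminescence read. Change is relative to DMSO control, n = 3–4 biological samples. IC50 from sigmoidal dose–response fit.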

The subject of test [2] is CRY1/CRY2. The following applies: cited from earlier work.
The subject of test [3] is Per2::Luc reporter in Cry1 knockout fibroblasts. Put plainly: Per2::Luc repression assay. It is filed as cell-based, mice. As to conditions: Cry1 knockout cells. The procedure, abridged: as §1

Structures are written as SMILES.

For `O=C1NCCN1CC(O)Cn1c2ccc(F)cc2c2cc(F)ccc21` (stereo not drawn) [SHP656], in test [1], the “repression of Per2::Luc reporter activity” value (shortened to “repression”) was “reduced overall repression”. The CRY isoform selectivity entry in test [2] is given as “selective for CRY2”.

As to `O=C1NCCN1C[C@H](O)Cn1c2ccc(F)cc2c2cc(F)ccc21` [SHP1703], the “repression” value in test [1] is “reduced overall repression”. Further, the CRY isoform selectivity result in test [2] is “selective for CRY2”.

With `CS(=O)(=O)N(Cc1ccco1)CC(O)Cn1c2ccccc2c2ccccc21` (stereo not drawn) [KL001], the “repression” value in test [3] is reported as “less effective than intact cells”. Further, the CRY isoform selectivity entry in test [2] is listed as “does not display a CRY isoform selectivity”.

The values above are taken from PMC12417823 (Neuro-Oncology, 2025).
